In article PMC12328631 (Nature Communications, 2025):
Peptide text beside a SMILES is read from it. * marks the point of attachment. Cbz = O=C(OCc1ccccc1)*

Columns and labels:
Sec61 translocon = Sec61 translocon (Homo sapiens, UniProt P61619); test: RELITE assay, FLuc equipped with the SP of CD4; assay type: cell-based; conditions: for effect on FLuc/RLuc ratio: Fig. 1h, 6 hours of treatment, non-selective Sec61 inhibitors; for effect on FLuc activity (FLuc/RLuc ratio) / response of the RELITE assay (FLuc/RLuc ratio): HEK293, 6 hours; for effect on FLuc activity (FLuc/RLuc ratio): Tunicamycin 10 μg/ml, Thapsigargin 3 μM; for response of the RELITE assay (FLuc/RLuc ratio): Fig. S8b
Sequence of Sec61 translocon (P60468 2-96): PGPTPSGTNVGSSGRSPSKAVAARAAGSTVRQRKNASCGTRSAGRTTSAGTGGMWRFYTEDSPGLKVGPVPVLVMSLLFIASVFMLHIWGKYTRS
Sequence of Sec61 translocon (P61619 whole entry): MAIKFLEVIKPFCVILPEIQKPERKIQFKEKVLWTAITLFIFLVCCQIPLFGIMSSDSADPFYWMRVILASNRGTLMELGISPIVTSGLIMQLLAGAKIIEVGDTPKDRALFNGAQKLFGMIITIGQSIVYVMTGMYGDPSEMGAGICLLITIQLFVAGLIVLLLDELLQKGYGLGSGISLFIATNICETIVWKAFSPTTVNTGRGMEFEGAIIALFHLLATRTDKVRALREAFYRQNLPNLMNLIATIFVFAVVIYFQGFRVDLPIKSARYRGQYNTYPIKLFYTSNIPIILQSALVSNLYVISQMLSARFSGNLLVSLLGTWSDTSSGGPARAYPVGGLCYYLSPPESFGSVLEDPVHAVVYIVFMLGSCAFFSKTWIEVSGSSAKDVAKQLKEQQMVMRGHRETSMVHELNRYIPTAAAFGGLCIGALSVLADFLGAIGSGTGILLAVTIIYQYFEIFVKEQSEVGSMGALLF
Sequence of Sec61 translocon (P60059 whole entry, further chain): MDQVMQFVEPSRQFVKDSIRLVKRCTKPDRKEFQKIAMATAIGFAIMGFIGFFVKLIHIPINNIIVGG

HA-FLuc = HA-FLuc protein levels by western blotting; assay type: cell-based, human; conditions: total cell extract, 6 h
Method in brief: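 HEK293 cells were transfected with the IRES vector and replated after 8 h, then treated 16 h later for up to 6 h. Total extracts were made in B-Buffer (50 mM HEPES, 150 mM NaCl, 1% Triton X-100, protease inhibitors) and equalised by Bradford. Cytosolic and membrane fractions came from syringe lysis and differential centrifugation. Western blots used anti-HA, with GAPDH and calnexin as fraction markers.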

[1] = tested on: Firefly luciferase (FLuc) reporter equipped with the SP of CD4; test: FLuc enzymatic activity in HEK293 transfected with the IRES-vector; assay type: cell-based, human
Method in brief: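 HEK293 cells were transiently transfected with a bicistronic IRES vector carrying the CD4 signal peptide-FLuc reporter. For fractionation, cells were treated 24 h post-transfection for 6 h, mechanically lysed and ultracentrifuged into P100 and S100 fractions, and FLuc was read on each. For the time course, cells were replated 8 h post-transfection, treated 16 h later, and FLuc was read up to 6 h. For the chase, 100 µg/ml cycloheximide was added for 2 h after 6 h treatment.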

PD-L1 = assay type: cell-based, human; conditions: read-out: IC50 (PD-L1-HA protein levels); GB138 stably expressing SPnPD-L1-HA, 0 to 20 μM, 24 hours (Fig. S4)
Method in brief: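 GB138 glioblastoma cells stably expressing SPnPD-L1-HA were kept at 37 °C in DMEM with 10% FBS, 2 mM L-Gln and 400 μg/ml G418. Cells were exposed to test compounds at 0 to 20 μM for 24 h. Extracts in Triton-containing B-Buffer were resolved by SDS-PAGE and PD-L1-HA levels quantified by western blot with ECL, using calnexin as loading control. IC50 was taken from the titration curve.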

GB138 cells = test: Cell viability assay; assay type: cell-based, human; conditions: GB138 (Fig. S5)

With `CC1(C)C(N(O)C(=O)Nc2ccc(Cl)cc2)N(c2ccc(Cl)cc2)C(=O)N1CC(=O)N/N=C/C=C/c1ccc([N+](=O)[O-])o1` (stereo not shown) [Eeyarestatin 1] the “effect on FLuc/RLuc ratio” value (Sec61 translocon) was “significant reduction of the FLuc/RLuc ratio” and the “total HA-FLuc protein levels (western blotting)” value (HA-FLuc) was “significant reduction of FLuc protein levels”.

`C/C=C(/C)C(=O)O[C@H]1C(C)=C2[C@H]([C@@H]1OC(=O)CCCCCCC)[C@@](C)(OC(C)=O)C[C@H](OC(=O)CCC)[C@@]1(O)[C@H]2OC(=O)[C@@]1(C)O` [Thapsigargin] was tested, and the “effect on FLuc activity (FLuc/RLuc ratio)” value (Sec61 translocon; Fig. S1b) was “failed to increase activity” and the “response of the RELITE assay (FLuc/RLuc ratio)” value (“response … (FLuc/RLuc ratio)” below) (Sec61 translocon) was “not responding”.

With `CC(C)C[C@@H](C=O)NC(=O)[C@H](CC(C)C)NC(=O)[C@H](CC(C)C)NC(=O)OCc1ccccc1` [MG132] (Cbz-Leu-Leu-Leu-aldehyde) the “FLuc enzymatic activity over time” value ([1]; Fig. 1e, up to 6 h) was “time-dependent increment of the FLuc enzymatic activity”.

`COc1ccc(C[C@H](N)C(=O)N[C@H]2[C@@H](O)[C@H](n3cnc4c(N(C)C)ncnc43)O[C@@H]2CO)cc1` [Puromycin] was tested, and the “response … (FLuc/RLuc ratio)” value (Sec61 translocon) was “not responding”.

For `CCN(CCO)CCCC(C)Nc1ccnc2cc(Cl)ccc12` (stereo not shown) [Hydroxychloroquine], the “response … (FLuc/RLuc ratio)” value (Sec61 translocon) was “not responding”.

For `C[C@@H]1C[C@@H]([C@H](O)CC2CC(=O)NC(=O)C2)C(=O)[C@@H](C)C1` [Cycloheximide], the “response … (FLuc/RLuc ratio)” value (Sec61 translocon) was “not responding”.

`C=C1CN(S(=O)(=O)c2ccc(C)cc2)CCCN(Cc2ccccc2)CCCN(S(=O)(=O)c2ccc(C)cc2)C1` [CADA, Cyclotriazadisulfonamide] was tested, and the “CADA effect on FLuc activity under co-treatment with cycloheximide (CHX)” value (Sec61 translocon; Fig. S1b, CADA 20 μM + CHX 100 μg/ml, 6 hours) was “abrogated the CADA effect”, the IC50 (PD-L1) was roughly 20 µM and the “total HA-FLuc protein levels (western blotting)” value (HA-FLuc) was “significant reduction of the total HA-FLuc protein levels”. For the same molecule, the “FLuc activity after cell fractionation” value ([1]; Fig. 1d, S100 vs P100) was “increased FLuc activity only in the cytosolic S100 fraction”.

For `C[C@H]1CCC/C=C/[C@@H]2C[C@H](O)C[C@H]2[C@H](O)/C=C/C(=O)O1` [Brefeldin A], the “response … (FLuc/RLuc ratio)” value (Sec61 translocon) was “not responding”.

In the case of Tunicamycin, the “effect on FLuc activity (FLuc/RLuc ratio)” value (Sec61 translocon; Fig. S1b) is reported as “significant elevation of the FLuc activity” and the “toxicity in cell viability assay” value (GB138 cells) is reported as “highly toxic for the cells”.

`CC(=C\C=C\C(C)=C\[C@H](O)[C@@H](O)C[C@H](C)O)/C=C(C)/C=C/C(=O)O[C@H]1CCCC(=O)O[C@@H]([C@@H](C)C/C(C)=C/[C@@H](C)[C@H](O)C[C@@H](C)O)C/C=C(\C)C[C@@H]1C` [Mycolactone] was tested, and the “effect on FLuc/RLuc ratio” value (Sec61 translocon) was “significant elevation of the FLuc/RLuc ratio”.
